Experimental data: ChEMBL document CHEMBL1125449, “Substitution on the Phe3 aromatic ring in cyclic delta opioid receptor-selective dermorphin/deltorphin tetrapeptide analogues: electronic and lipophilic requirements for receptor affinity” (J Med Chem, 1992)
Positions of bridges follow the written chain, without caps; N, C: chain ends. Non-standard residues stand in square brackets, D forms with d. Residues, ends and D or L forms follow the SMILES beside them. Phe(4-NO2) = N[C@@H](Cc1ccc([N+](=O)[O-])cc1)C(=O)O; Phe(4-tBu) = CC(C)(C)c1ccc(C[C@H](N)C(=O)O)cc1; Phe(4-Cl) = N[C@@H](Cc1ccc(Cl)cc1)C(=O)O; Phe(3-F) = N[C@@H](Cc1cccc(F)c1)C(=O)O; Phe(4-F) = N[C@@H](Cc1ccc(F)cc1)C(=O)O; Phe(4-Me) = Cc1ccc(C[C@H](N)C(=O)O)cc1; Phe(2-F) = N[C@@H](Cc1ccccc1F)C(=O)O; mTyr = N[C@@H](Cc1cccc(O)c1)C(=O)O; Pen = CC(C)(S)[C@H](N)C(=O)O

Key:
[1] = target: T1, Mu-type opioid receptor (Cavia porcellus, UniProt P97266); experiment: Compound was tested for the inhibition of [3H]- [D-Ala2, N-MePhe4, Gly5-ol]-enkephalin (DAMGO) binding to opioid receptor mu in guinea pig brain homogenates; format: tissue-based
T1 sequence (P97266 whole entry): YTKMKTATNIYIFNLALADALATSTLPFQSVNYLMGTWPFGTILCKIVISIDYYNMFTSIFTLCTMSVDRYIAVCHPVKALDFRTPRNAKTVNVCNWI
How it was run: (§1)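 Guinea pig brain membranes (washed, preincubated 37 °C 30 min to remove endogenous opioids) in 50 mM Tris pH 7.4. Test compound preincubated with membranes 15 min at 25 °C, then 0.6 nM [3H]DAMGO added and incubated 75 min at 25 °C. Nonspecific binding defined with 5 μM DAMGO. Filtration, scintillation counting. 12 concentrations, triplicate. IC50 by regression; Ki from saturation-derived KD.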

[2] = target: T2, Kappa-type opioid receptor (Cavia porcellus, UniProt P41144); experiment: Compound was tested for the inhibition of [3H]- (U69,593) binding to opioid receptor kappa in guinea pig brain homogenates; format: tissue-based
T2 sequence (P41144 whole entry): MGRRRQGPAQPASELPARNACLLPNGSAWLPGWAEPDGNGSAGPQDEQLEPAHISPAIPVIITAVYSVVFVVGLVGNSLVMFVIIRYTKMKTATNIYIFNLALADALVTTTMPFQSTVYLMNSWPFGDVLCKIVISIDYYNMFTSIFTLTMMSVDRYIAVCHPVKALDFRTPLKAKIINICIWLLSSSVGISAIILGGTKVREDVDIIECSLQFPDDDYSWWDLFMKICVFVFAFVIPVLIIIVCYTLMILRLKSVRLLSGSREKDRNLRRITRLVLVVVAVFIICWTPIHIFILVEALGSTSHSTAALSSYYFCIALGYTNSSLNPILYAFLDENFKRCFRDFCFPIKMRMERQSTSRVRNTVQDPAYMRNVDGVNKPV
How it was run: as §1, with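 “then 0.9” for “then 0.6”, “nM [3H]U69,593” for “nM [3H]DAMGO”, “incubated 90” for “incubated 75”, “with 10” for “with 5”, “μM U69,593.” for “μM DAMGO.”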

[3] = target: Mu-type opioid receptor (Cavia porcellus) (UniProt P97266); experiment: Ratio of binding affinity towards opioid receptor mu to opioid receptor delta
Sequence of Mu-type opioid receptor (Cavia porcellus) (P97266 whole entry): as the sequence (P97266 whole entry) above

[4] = target: T1, Mu-type opioid receptor; experiment: Compound was tested for the inhibition of [3H]- [D-Ala2, N-MePhe4, Gly5-ol]-enkephalin (DAMGO) binding to Opioid receptor mu 1 in guinea pig brain homogenates; format: tissue-based
[5] = target: Opioid receptors; mu & delta (Homo sapiens) (UniProt P41143+P35372); experiment: Ratio of binding affinity towards mu receptor to delta receptor.; format: protein assay
Sequence of Opioid receptors; mu & delta (Homo sapiens) (P35372 whole entry, looked up): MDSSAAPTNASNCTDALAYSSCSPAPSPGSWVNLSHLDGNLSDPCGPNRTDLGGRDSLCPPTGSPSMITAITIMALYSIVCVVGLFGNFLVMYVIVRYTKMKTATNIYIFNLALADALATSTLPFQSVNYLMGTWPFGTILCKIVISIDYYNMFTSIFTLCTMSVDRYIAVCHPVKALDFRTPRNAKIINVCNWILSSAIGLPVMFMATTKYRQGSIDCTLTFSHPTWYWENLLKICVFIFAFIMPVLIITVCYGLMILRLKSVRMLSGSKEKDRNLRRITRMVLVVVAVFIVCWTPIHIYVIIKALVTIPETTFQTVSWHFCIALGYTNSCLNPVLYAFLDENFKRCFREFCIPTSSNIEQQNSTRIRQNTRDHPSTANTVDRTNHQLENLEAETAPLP
Sequence of Opioid receptors; mu & delta (Homo sapiens) (P41143 whole entry, looked up): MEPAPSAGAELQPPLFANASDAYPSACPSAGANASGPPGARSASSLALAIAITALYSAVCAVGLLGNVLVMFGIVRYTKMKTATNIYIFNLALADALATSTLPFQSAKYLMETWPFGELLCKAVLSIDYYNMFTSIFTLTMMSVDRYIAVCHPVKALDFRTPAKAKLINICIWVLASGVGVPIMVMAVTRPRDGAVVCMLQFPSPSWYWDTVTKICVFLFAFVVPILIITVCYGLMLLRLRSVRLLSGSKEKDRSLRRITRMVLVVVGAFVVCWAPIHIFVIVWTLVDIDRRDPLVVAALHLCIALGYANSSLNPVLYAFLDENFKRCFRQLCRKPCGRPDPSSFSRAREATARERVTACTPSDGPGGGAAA

[6] = target: T2, Kappa-type opioid receptor; experiment: Compound was tested for the inhibition of [3H]- (U69,593) binding to Opioid receptor kappa 1 in guinea pig brain homogenates; format: tissue-based

Compound: CC1(C)SSC[C@H](NC(=O)[C@@H](N)Cc2ccc(O)cc2)C(=O)N[C@@H](Cc2cccc(O)c2)C(=O)N[C@@H]1C(=O)O (H-YC[mTyr][Pen]-OH; disulfide 2-4)
- Ki [1]: 0.712 µM
- Ki [2]: > 10 µM
- Ratio [3]: 76.6
- Ki [4]: 3.4 µM
- Ratio [5]: 22.3
- Ki [6]: > 10 µM

Compound: CC(C)(C)c1ccc(C[C@@H]2NC(=O)[C@@H](NC(=O)[C@@H](N)Cc3ccc(O)cc3)CSSC(C)(C)[C@@H](C(=O)O)NC2=O)cc1 (H-YC[Phe(4-tBu)][Pen]-OH; disulfide 2-4)
- Ki [1]: 10 µM
- Ki [2]: > 10 µM
- Ratio [3]: 270
- Ki [4]: 10 µM
- Ratio [5]: 15
- Ki [6]: > 10 µM

Compound: Cc1ccc(C[C@@H]2NC(=O)[C@@H](NC(=O)[C@@H](N)Cc3ccc(O)cc3)CSSC(C)(C)[C@@H](C(=O)O)NC2=O)cc1 (H-YC[Phe(4-Me)][Pen]-OH; disulfide 2-4)
- Ki [1]: 1.75 µM
- Ki [2]: > 10 µM
- Ratio [3]: 325

Compound: CC1(C)SSC[C@H](NC(=O)[C@@H](N)Cc2ccc(O)cc2)C(=O)N[C@@H](Cc2ccc(Cl)cc2)C(=O)N[C@@H]1C(=O)O (H-YC[Phe(4-Cl)][Pen]-OH; disulfide 2-4)
- Ki [1]: 0.327 µM
- Ki [2]: 10 µM
- Ratio [3]: 334

Compound: CC1(C)SSC[C@H](NC(=O)[C@@H](N)Cc2ccc(O)cc2)C(=O)N[C@@H](Cc2cccc(F)c2)C(=O)N[C@@H]1C(=O)O (H-YC[Phe(3-F)][Pen]-OH; disulfide 2-4)
- Ki [1]: 0.0555 µM
- Ki [2]: > 10 µM
- Ratio [3]: 19.2

Compound: CC1(C)SSC[C@H](NC(=O)[C@@H](N)Cc2ccc(O)cc2)C(=O)N[C@@H](Cc2ccc(O)cc2)C(=O)N[C@@H]1C(=O)O (H-YCY[Pen]-OH; disulfide 2-4)
- Ki [4]: 3.45 µM
- Ratio [5]: 135
- Ki [6]: > 10 µM

Compound: CC1(C)SSC[C@H](NC(=O)[C@@H](N)Cc2ccc(O)cc2)C(=O)N[C@@H](Cc2ccc([N+](=O)[O-])cc2)C(=O)N[C@@H]1C(=O)O (H-YC[Phe(4-NO2)][Pen]-OH; disulfide 2-4)
- Ki [4]: 0.137 µM
- Ratio [5]: 82.5
- Ki [6]: > 10 µM

Compound: CC1(C)SSC[C@H](NC(=O)[C@@H](N)Cc2ccc(O)cc2)C(=O)N[C@@H](Cc2ccccc2F)C(=O)N[C@@H]1C(=O)O (H-YC[Phe(2-F)][Pen]-OH; disulfide 2-4)
- Ki [1]: 0.0919 µM
- Ki [2]: > 10 µM
- Ratio [3]: 28.1

Compound: CC1(C)SSC[C@H](NC(=O)[C@@H](N)Cc2ccc(O)cc2)C(=O)N[C@@H](Cc2ccc(F)cc2)C(=O)N[C@@H]1C(=O)O (H-YC[Phe(4-F)][Pen]-OH; disulfide 2-4)
- Ki [4]: 0.161 µM
- Ratio [5]: 146
- Ki [6]: > 10 µM
